9 compounds from ChEMBL document CHEMBL3297678, “New insights into the biological properties of Crocus sativus L.: chemical modifications, human monoamine oxidases inhibition and molecular modeling studies” (Eur J Med Chem, 2014) can be followed below.

The target in experiment [1] is T1, Amine oxidase [flavin-containing] A (Homo sapiens, UniProt P21397).
T1 sequence (P21397 whole entry): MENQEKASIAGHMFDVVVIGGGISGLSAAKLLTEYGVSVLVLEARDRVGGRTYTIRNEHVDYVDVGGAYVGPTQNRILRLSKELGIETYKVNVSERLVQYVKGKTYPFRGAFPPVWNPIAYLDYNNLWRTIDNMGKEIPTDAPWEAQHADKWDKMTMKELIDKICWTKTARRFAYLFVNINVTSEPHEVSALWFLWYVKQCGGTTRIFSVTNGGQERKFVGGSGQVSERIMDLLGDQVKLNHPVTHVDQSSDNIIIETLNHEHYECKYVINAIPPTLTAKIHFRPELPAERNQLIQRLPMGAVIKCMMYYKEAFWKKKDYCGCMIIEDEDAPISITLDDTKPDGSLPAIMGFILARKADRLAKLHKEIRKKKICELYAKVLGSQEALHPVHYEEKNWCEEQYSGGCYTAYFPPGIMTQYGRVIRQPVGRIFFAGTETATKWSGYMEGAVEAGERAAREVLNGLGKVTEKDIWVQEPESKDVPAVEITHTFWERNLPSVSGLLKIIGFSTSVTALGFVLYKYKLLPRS
Put plainly: Inhibition of recombinant human MAO-A expressed in insect cells assessed as inhibition of oxidation of kynuramine to 4-hydroxyquinoline after 20 mins by fluorescence spectrophotometry. The procedure, abridged: (§1)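 Enzyme source was insect-cell microsomes carrying recombinant hMAO-A or hMAO-B. Kynuramine substrate was oxidized to 4-hydroxyquinoline in 100 mM potassium phosphate, pH 7.4, made isotonic with 20.2 mM KCl, with 4% DMSO and varied inhibitor concentrations. Product was read by fluorescence (ex 310/em 400 nm) against a linear calibration curve. Controls excluded inhibitor fluorescence or quenching. IC50 came from a one-site competition fit of initial rate versus log[inhibitor]; mean ± SD of triplicates.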

Experiment [2] concerns the target T2, Amine oxidase [flavin-containing] B (Homo sapiens, UniProt P27338).
T2 sequence (P27338 whole entry): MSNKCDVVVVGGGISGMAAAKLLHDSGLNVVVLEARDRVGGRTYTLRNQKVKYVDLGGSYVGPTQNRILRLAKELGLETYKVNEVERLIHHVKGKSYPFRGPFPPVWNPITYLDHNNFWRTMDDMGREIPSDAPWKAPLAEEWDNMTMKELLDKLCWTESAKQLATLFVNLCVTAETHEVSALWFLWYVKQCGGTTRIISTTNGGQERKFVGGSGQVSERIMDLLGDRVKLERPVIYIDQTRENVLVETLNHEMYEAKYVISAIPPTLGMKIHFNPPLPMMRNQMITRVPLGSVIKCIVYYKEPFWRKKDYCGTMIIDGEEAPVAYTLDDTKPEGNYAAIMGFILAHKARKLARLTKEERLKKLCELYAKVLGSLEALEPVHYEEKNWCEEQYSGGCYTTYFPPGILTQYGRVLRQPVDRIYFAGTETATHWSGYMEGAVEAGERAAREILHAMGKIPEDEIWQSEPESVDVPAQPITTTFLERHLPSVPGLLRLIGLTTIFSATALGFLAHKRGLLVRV
The experiment in a line: Inhibition of recombinant human MAO-B expressed in insect cells assessed as inhibition of oxidation of kynuramine to 4-hydroxyquinoline after 20 mins by fluorescence spectrophotometry. The procedure, abridged: as §1

The species named for experiment [3] is Homo sapiens. The experiment in a line: Selectivity ratio of IC50 for recombinant human MAO-B expressed in insect cells to IC50 for recombinant human MAO-A expressed in insect cells.

`CC1=C(/C=N/N=C2\SCC(=O)N2Cc2ccccc2)C(C)(C)CC=C1`: the figures for the IC50 in experiment [1] (read-out: IC50) and in experiment [2] (read-out: IC50) were 86.6 µM and 215 µM, respectively.

On to `CC1=C(/C=N/N(C)C(N)=S)C(C)(C)CC=C1`, for which the IC50 is 93.2 µM in experiment [1] (read-out: IC50) and 117 µM in experiment [2] (read-out: IC50).

Consider `CC1=C(C=O)C(C)(C)CC=C1`, for which the IC50 result in experiment [1] and in experiment [2] was “Not Active” in each case.

Take `CC1=C(/C=N/Nc2nc(-c3cccc([N+](=O)[O-])c3)cs2)C(C)(C)CC=C1`: the IC50 in experiment [1] (read-out: IC50) was determined as 9.93 µM; in experiment [2] (read-out: IC50) it was 0.1 µM.

In the case of `CC1=C(/C=N/NC(N)=O)C(C)(C)CC=C1`, the IC50 in experiment [1] (read-out: IC50) came out at 164 µM; in experiment [2] (read-out: IC50) it was 111 µM.

With `CC1=C(/C=N/NC(N)=S)C(C)(C)CC=C1`, the IC50 in experiment [1] (read-out: IC50) was 56.8 µM; in experiment [2] (read-out: IC50), 74.5 µM.

`CC1=C(/C=N/N=C2/NC(=O)CS2)C(C)(C)CC=C1`: the half-inhibitory concentration (IC50) came to 132 µM in experiment [1] (read-out: IC50) and 168 µM in experiment [2] (read-out: IC50).

For the compound `CC(/C=C/C=C(\C)C(=O)O[C@@H]1O[C@H](CO[C@@H]2O[C@H](CO)[C@@H](O)[C@H](O)[C@H]2O)[C@@H](O)[C@H](O)[C@H]1O)=C\C=C\C=C(C)\C=C\C=C(/C)C(=O)O[C@@H]1O[C@H](CO[C@@H]2O[C@H](CO)[C@@H](O)[C@H](O)[C@H]2O)[C@@H](O)[C@H](O)[C@H]1O` [CROCIN], the values for the half-maximal inhibitory concentration (IC50) in experiment [1] (read-out: IC50) and in experiment [2] (read-out: IC50) were 170 µM and 128 µM, respectively.

Regarding `CC1=C(/C=N/NC(=S)Nc2ccccc2)C(C)(C)CC=C1`, the values for the IC50 in experiment [1] (read-out: IC50) and in experiment [2] (read-out: IC50) were 19.5 µM and 224 µM, respectively. Also, the Ratio IC50 in experiment [3] was 11.

Usually IC50 stands for the concentration that inhibits the measured activity by half.
